CHOP inh: inhibitors of CHOP promoter induction, primary screen, cell-based, unfolded protein response, luciferase reporter | CHO-K1 CHOP-promoter luciferase, tunicamycin-induced, 15-18 h | inhibition, % at 10 µM | actives 3.8% (n = 220,000);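 active = compounds that reduced the stress-induced luciferase reporter signal by more than about 70% of percent inhibition, limit read from the data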
UPR CHOP act: activators of apoptotic CHOP UPR arm, primary screen, cell-based, CHO-CHOP luciferase reporter, luminescence, uHTS; actives 0.34% (n = 330,000); AID 449763, 2010; UPR activation; percent of tunicamycin response over DMSO baseline; activation, % at 10 µM;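 active = at 10 µM dose, activation of 40% or more, normalized to positive control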
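Dosing – one dose, 10 µM in 0.5% DMSO · System – CHO-CHOP cells, stable luciferase reporter of PERK-eIF2a-CHOP signalling · Input – 500 cells/well · Control set – tunicamycin 10 µg/mL final as positive, DMSO-only wells as negative · Timing – 6 h compound treatment, 37 °C · Measure – % activation vs tunicamycin · Technique – luminescence read with Steady-Glo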
T cruzi inh: inhibitors of intracellular T. cruzi growth, primary screen, luminescence, NIH3T3 host cells | inhibition, % (concentration not given with the values) | T. cruzi beta-gal in NIH3T3, 90 h | actives 1.4% (n = 300,000);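 active = mean inhibition across valid replicates above about 55%, limit read from the data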;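 also: signal also drops with host cell toxicity which is not excluded here; higher percent means less beta-gal luminescence so fewer parasites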
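Assay system: NIH/3T3 host cells with β-galactosidase reporter T. cruzi; input: 5,000 host fibroblasts per well; compound: single 50 nL compound addition per well in DMSO; timing: ≥90 h infection period, 3 h prior cell attachment; measured by: GalScreen β-gal luminescence, detergent lysis, 60 min; evaluation: percent inhibition of parasite-derived β-gal signal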
Lmaj promast: Leishmania major promastigote growth inhibition, primary screen | actives 9% (n = 200,000) | inhibition, % at 10 µM | Leishmania major promastigotes, resazurin fluorescence viability; in the data active = inhibition above about 50%;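 also: promastigotes grown with compound for 44 hours at 28 °C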
UPR XBP1 act: activators of adaptive XBP1 UPR arm, primary screen, cell-based, CHO-XBP1 luciferase reporter, luminescence, uHTS. IRE1-XBP1 UPR activation; percent of tunicamycin response, DMSO as zero. activation, % at 20 µM. actives 0.33% (n = 330,000). AID 463104, 2010;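 active = versus positive control, 20 µM dose yields 30% or more activation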
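Assay system: CHO-XBP1 luciferase reporter cells; Schedule: 6 h treatment, 37 °C; Detection: glow luminescence from Steady-Glo reagent; Benchmarks: high control tunicamycin 10 µg/mL final, low control DMSO vehicle only.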
Dynein cargo inh: inhibitors of GR-EGFP nuclear translocation, primary screen, dynein cargo transport inhibitor project, imaging, high-content, 3617.4 mouse cells; test concentration mostly 20 µM; stimulated with dexamethasone, 1 µM; active compounds read low; z-score, hits read low; actives 0.47% (n = 220,000); AID 1381, 2008;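 active = plate z-score of nuclear minus cytoplasmic receptor signal below a set negative limit, without overly bright fluorescence or cell loss, cut at about -3.5 in these data, passing the limit was not always enough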;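 also: z-score of nuclear minus cytoplasmic ring GR-EGFP intensity difference per well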
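Medium: Induction medium lacking tetracycline, stripped serum | Probe or stimulus: 1.0 µM final dexamethasone stimulus | Schedule: 48 h induction, then 1 h compound, then 30 min agonist, 37 °C | Signal: Automated 10x imaging of fixed Hoechst-stained cells | Evaluation: Per-cell GR-EGFP intensity, nucleus versus surrounding cytoplasmic ring, well-averaged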
Each line names hits and unclear results; the compound was inactive in the other large screens. The full list was thinned out, with hits kept by preference.

c1ccc2c3c([nH]c2c1)C(C1CCCCC1)N(Cc1ncc[nH]1)CC3 (configuration not stated)	none
CC(=O)c1cccc(NC(=O)NNC(=O)c2ccc(-c3ccccc3)cc2)c1	none (no result: CHOP inh, Lmaj promast, Dynein cargo inh)
Cc1ccc(C)c(N(CC(=O)NN=C2CCN(C)CC2)S(=O)(=O)c2ccccc2)c1	Lmaj promast 68.5
Cc1csc(=O)n1CCC(=O)OCC(=O)c1c(N)n(CC(C)C)c(=O)n(C)c1=O	none (no result: CHOP inh, Lmaj promast, Dynein cargo inh)
OCCC1CN(Cc2nc(-c3ccccc3)cs2)CCN1Cc1ccc(F)cc1 (configuration not stated)	Lmaj promast 78.9
O=C1NC(Cc2ccccc2)c2nc3cc(Cl)ccc3c(=O)n2-c2ccccc21 (configuration not stated)	none (no result: CHOP inh, T cruzi inh, Lmaj promast, Dynein cargo inh)
Cc1nn(-c2ccccc2)c(Cl)c1/C=N/NC(N)=O	none (no result: Lmaj promast)
Cc1ccc(NC(=O)Cn2c3ccc(F)cc3c3nc4n(c(=O)c32)CCS4)cc1F	none
COc1ccc(-c2cc(C(F)F)n3ncc(C(=O)N4CCN5CCCC5C4)c3n2)cc1 (configuration not stated)	Lmaj promast 60
CCN1CCCC1Cn1cnc2c([nH]c3ccc(C)cc32)c1=O (configuration not stated)	Lmaj promast 52
Cc1cccc(/C=N/NC(=O)c2ccc(Br)cc2)c1	none
CC(C)(C)c1ccc(NC(=O)CNC2CCCc3ccccc32)cc1 (configuration not stated)	CHOP inh 91, T cruzi inh inconclusive
O=C(CSc1nncn1-c1ccccc1)Nc1cc(F)ccc1F	none (no result: CHOP inh, Lmaj promast, Dynein cargo inh)
CN(C)c1ccc(/C=N/NS(=O)(=O)c2ccc(Br)cc2)cc1	none (no result: Lmaj promast)
CC(NC(=O)c1ccc(N(C)C)cc1)C1CC2CCC1C2 (configuration not stated)	CHOP inh 79 (no result: UPR CHOP act, T cruzi inh, UPR XBP1 act)
CCN(Cc1ccccc1)C1CCN(Cc2ccc(SC)cc2)CC1	Lmaj promast 85
COc1ccccc1NC(=O)c1ccc(S(=O)(=O)N2CCCC2)cc1	none
Cc1ccc(CNC(=O)CCC2CCCN(Cc3c(C)nn(C(C)C)c3C)C2)o1 (configuration not stated)	T cruzi inh 67
COc1cccc(N2CCN(S(=O)(=O)c3ccc(-n4cnnn4)cc3)CC2)c1	none (no result: CHOP inh, Lmaj promast, Dynein cargo inh)
COCCn1c(=O)[nH]c2cc(C(=O)NCCc3ccc(S(N)(=O)=O)cc3)ccc2c1=O	none
CCc1c(C)c2ccc(OC(C)C(=O)NC(Cc3c[nH]c4ccc(O)cc34)C(=O)O)c(C)c2oc1=O (configuration not stated)	none (no result: CHOP inh, Lmaj promast, Dynein cargo inh)
COc1ccc(/C=C2/C(=O)N(c3ccccc3)N=C2C)cc1Br	none (no result: CHOP inh, Lmaj promast, Dynein cargo inh)
O=C(CN1CCN(Cc2ccccc2)CC1)Nc1cccc(S(=O)(=O)N2CCCCCC2)c1	Lmaj promast 79
CCN(CC)CCN(C(=O)c1ccc(S(=O)(=O)N(C)C2CCCCC2)cc1)c1nc2c(C)cccc2s1	none (no result: CHOP inh, Lmaj promast, Dynein cargo inh)
CC(=O)Nc1ccccc1O	none
CCOc1ccc2[nH]c(=O)c(CN(CCO)C(c3nnnn3C3CCCCC3)C(C)C)cc2c1 (configuration not stated)	Lmaj promast 68.6 (no result: UPR CHOP act, UPR XBP1 act)
COc1ccc(N2CCN(c3nc(NC(C)(C)C)nc(N4CCCCC4)n3)CC2)cc1	Lmaj promast 97.1
Cn1nnnc1SCC(=O)Nc1ccc(Oc2ccccc2)cc1	CHOP inh 75, Lmaj promast 93
CC(C)n1c2ccccc2c2nc3ccccc3nc21	CHOP inh 72.3
Cc1nc(CSc2nc3[nH]ncc3c(=O)n2-c2ccccc2)cs1	none
COCCNC(=O)CCC1CCN(Cc2cccc(Oc3ccccc3)c2)CC1	none (no result: CHOP inh, Lmaj promast, Dynein cargo inh)
CC(C)c1ccc(NC(=O)c2csnn2)cc1	none
O=S(=O)(N/N=C\C=C\c1ccccc1)c1ccc(Br)cc1	Lmaj promast 97
COC(=O)c1cn(-c2ccc(Cl)cc2)c(=O)c2ccccc12	Lmaj promast 58
CCc1ccc(-n2c(SCc3c(C)noc3C)nnc2-c2ccncc2)cc1	Lmaj promast 72
O=C(CN1C(=O)NC2(CCCCCCC2)C1=O)N1CCc2ccccc2C1	Lmaj promast 68
CCOc1ccccc1NC(=O)C(OC(=O)c1cc(C)oc1C)c1ccccc1 (configuration not stated)	Lmaj promast 85.4
O=S(=O)(c1ccc(OCC(O)CN2CCc3ccccc3C2)cc1)N1CCOCC1 (configuration not stated)	Lmaj promast 61.6
CCOc1ccc(CCNC(=O)C2CSC3(C)CCC(=O)N23)cc1OCC (configuration not stated)	none (no result: CHOP inh, Lmaj promast, Dynein cargo inh)
COc1ccc(CN2CCCC(CO)(Cc3ccc(F)cc3)C2)cc1C (configuration not stated)	T cruzi inh 58 (no result: CHOP inh, Lmaj promast, Dynein cargo inh)
Cc1cccc(OCC(=O)Nc2cc(S(=O)(=O)N3CCCCC3)ccc2N2CCN(C)CC2)c1	none
COc1cccc(-n2c(SCC(=O)NCc3ccco3)nnc2-c2c[nH]c3ccccc23)c1	Lmaj promast 98
CCOC(=O)N1CCC(N2Cc3cccc(C(=O)NCc4ccccc4OC)c3C2=O)CC1	none
c1ccc(-c2nc3ccccc3[nH]2)nc1	none
